Data published in ChEMBL document CHEMBL1143096, “Synthesis and antitumor activity of benzils related to combretastatin A-4” (Bioorg Med Chem Lett, 2008).
Calls of active or inactive are those of the source. The rule behind the calls is not given here.

Columns and labels:
[1] = system: HCT-116; experiment: Cytotoxicity against human HCT116 cells; assay type: functional, cell-based
Outline: (§1)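 Growth inhibition assay; IC50 taken as the sample concentration producing 50% reduction in cell growth, each drug concentration tested in triplicate.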

[2] = Inhibition of tubulin assembly at 130 uM
[3] = Inhibition of tubulin assembly at 13 uM
[4] = Inhibition of tubulin assembly
[5] = system: K562; experiment: Cytotoxicity against human K562 cells; assay type: functional, cell-based
[6] = Cytotoxicity against human H1299 cells; assay type: functional, cell-based; settings: NCI-H1299; outline: as §1
[7] = system: MDA-MB-231; experiment: Cytotoxicity against human MDA-MB-231 cells; assay type: functional, cell-based
[8] = system: HCT-116; experiment: Cell cycle arrest in human HCT116 cells assessed as accumulation at G2/M phase at 50 nM after 24 hrs by flow cytometry; assay type: functional
Outline: (§2)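 Flow cytometry of cellular DNA content after 24 h exposure to 10, 20 or 50 nM; percentage of cells in G2/M phase reported, DMSO vehicle control; data representative of three independent experiments.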

[9] = Cell cycle arrest in human H1299 cells assessed as accumulation at G2/M phase at 50 nM after 24 hrs by flow cytometry; assay type: functional, cell-based; settings: NCI-H1299; outline: as §2
[10] = system: HUVEC; experiment: Cytotoxicity against HUVEC; assay type: cell-based; settings: Homo sapiens
Outline: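 HUVEC proliferation measured after 72 h incubation; IC50 derived for growth inhibition.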

[11] = system: HCT-116; experiment: Induction of apoptosis in human HCT116 cells after 24 hrs by caspase activation assay; assay type: functional, cell-based
Outline: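 Cells treated with 10, 50 and 100 nM for 24 h; caspase 3 and 7 activities measured by standard caspase cleavage assay.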

[12] = Cell cycle arrest in human H1299 cells assessed as accumulation at G2/M phase at 10 nM after 24 hrs by flow cytometry; assay type: functional, cell-based; settings: NCI-H1299; outline: as §2
[13] = system: HCT-116; experiment: Cell cycle arrest in human HCT116 cells assessed as accumulation at G2/M phase at 10 nM after 24 hrs by flow cytometry; assay type: functional; outline: as §2
[14] = system: HCT-116; experiment: Cell cycle arrest in human HCT116 cells assessed as accumulation at G2/M phase at 20 nM after 24 hrs by flow cytometry; assay type: functional; outline: as §2
[15] = Cell cycle arrest in human H1299 cells assessed as accumulation at G2/M phase at 20 nM after 24 hrs by flow cytometry; assay type: functional, cell-based; settings: NCI-H1299; outline: as §2
[16] = system: HUVEC; experiment: Disruption of integrity of newly formed blood vessels of HUVEC at 100 nM after 3 hrs by tube formation assay; assay type: functional, cell-based; settings: Homo sapiens, Blood vessel
Outline: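 HUVEC seeded on Matrigel; 24 h later, compound (100 nM) or vehicle added to formed cords; images taken 3 h after addition to assess network integrity.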

In the case of COc1cc(C(=O)C(=O)c2ccccn2)cc(OC)c1OC, the Activity [1] is reported as “inactive” and the inhibition [2] is reported as 23%.

COc1ccc(C(=O)C(=O)c2cc(OC)c(OC)c(OC)c2)cc1OC showed an inhibition [3] of 52%, an IC50 [1] of 300 nM and an IC50 [4] of 63 µM. It also gave an inhibition [2] of 85%.

In the case of COc1cc(C(=O)C(=O)c2ccccc2C#N)cc(OC)c1OC, the inhibition [3] is reported as 12%, the Activity [1] is reported as “inactive” and the inhibition [2] is reported as 0%.

COc1ccc(C(=O)C(=O)c2cc(OC)c(OC)c(OC)c2)cc1OC(C)=O showed an IC50 [5] of 25 nM, an IC50 [1] of 40 nM and an IC50 [6] of 30 nM. For the same compound, the IC50 [7] was 40 nM and the inhibition [2] was 14%.

COc1ccc(C(=O)C(=O)c2cc(OC)c(OC)c(OC)c2)cc1F showed an inhibition [3] of 47%, an IC50 [1] of 700 nM and an inhibition [2] of 73%.

In the case of COc1cc(C(=O)C(=O)c2ccc(C#N)cc2)cc(OC)c1OC, the Activity [1] is reported as “inactive” and the inhibition [2] is reported as 28%.

For COc1cc(C(=O)C(=O)c2cnc3ccccc3c2)cc(OC)c1OC, the inhibition [3] was 35%, the Activity [1] was “inactive” and the inhibition [2] was 58%.

COc1ccc(C(=O)C(=O)c2cc(OC)c(OC)c(OC)c2)cc1N gave an Activity [8] of 28%, an Activity [9] of 16.5% and an IC50 [10] of 40 nM. For the same compound, the Activity [11] was “Active”, the inhibition [3] was 82% and the IC50 [5] was 20 nM. It also gave an IC50 [1] of 38 nM, an IC50 [6] of 50 nM and an IC50 [7] of 30 nM. The Activity [12] was 11.7%, the Activity [13] was 13% and the Activity [14] was 15.9%. The Activity [15] was 12.2%, the Activity [16] was “Active” and the IC50 [4] was 5 µM. It also gave an inhibition [2] of 88%.

For COc1cc(C(=O)C(=O)c2ccc3ccccc3c2)cc(OC)c1OC, the inhibition [3] was 23%, the IC50 [1] was 3000 nM and the inhibition [2] was 80%.

COc1ccc(C(=O)C(=O)c2cc(OC)c(OC)c(OC)c2)cc1NC(C)=O gave an inhibition [3] of 45%, an IC50 [1] of 350 nM and an inhibition [2] of 45%.

With COc1ccc(C(=O)C(=O)c2cc(OC)c(OC)c(OC)c2)cc1O the Activity [8] was 22.8%, the Activity [9] was 27.7% and the IC50 [10] was 35 nM. The Activity [11] was “Active”, the inhibition [3] was 65% and the IC50 [5] was 25 nM. For the same compound, the IC50 [1] was 35 nM, the IC50 [6] was 30 nM and the IC50 [7] was 40 nM. The Activity [12] was 11.4%, the Activity [13] was 11% and the Activity [14] was 18.5%. For the same compound, the Activity [15] was 15%, the IC50 [4] was 1.5 µM and the inhibition [2] was 73%.

COc1ccc(C(=O)C(=O)c2cc(OC)c(OC)c(OC)c2)cc1 gave an inhibition [3] of 58%, an IC50 [1] of 300 nM and an IC50 [4] of 21 µM. For the same compound, the inhibition [2] was 89%.

For COc1ccc(/C=C\c2cc(OC)c(OC)c(OC)c2)cc1O [COMBRETASTATIN A4], the IC50 [10] was 2.5 nM, the inhibition [3] was 77% and the IC50 [1] was 1.8 nM. It also gave an IC50 [6] of 5 nM and an inhibition [2] of 88%.

Compound COc1cc(C(=O)C(=O)c2ccccc2)cc(OC)c1OC has an inhibition [3] of 34%, an IC50 [1] of 3000 nM and an inhibition [2] of 79%.

COc1cc(C(=O)C(=O)c2cccc(O)c2)cc(OC)c1OC gave an inhibition [3] of 42%, an IC50 [1] of 2000 nM and an inhibition [2] of 69%.
